High-throughput results (PubChem)
In the library only some 3.5% were active in any assay of this set; here they are far more common.
RGS4 block: inhibitors of human RGS4 | HEK293 M3R/RGS4 inducible, Fluo-4 calcium flux; active compounds read high; triggered by carbachol at its EC20 | P49798 | B-score at 10 µM | 310,000 tested, 0.45% active;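 active = B-score, a plate-corrected calcium signal, over three deviations above library mean, with baseline fluorescence within five deviations of library mean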;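 note: RGS4 expression induced by doxycycline in cells with stable M3 receptor; B-score is computed from the integrated fluorescence ratio over baseline after carbachol; higher B-score means a larger calcium signal and so more RGS4 inhibition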
Target sequence (P49798 whole entry, looked up): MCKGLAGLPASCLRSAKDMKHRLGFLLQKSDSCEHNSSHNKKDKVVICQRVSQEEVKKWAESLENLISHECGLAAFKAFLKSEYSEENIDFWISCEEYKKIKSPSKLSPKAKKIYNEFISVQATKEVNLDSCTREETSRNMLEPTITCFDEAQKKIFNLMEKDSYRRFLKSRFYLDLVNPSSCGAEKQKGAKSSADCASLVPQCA
MrgX1 antagonist: human MrgX1 receptor antagonism, primary screen. Q96LB2. MRGX1-HEK293 calcium flux, Fluo-4, BAM8-22 antagonism; active compounds read low. B-score at 10 µM. 310,000 tested, 1.3% active;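 active = calcium-response B-score plate-corrected more than 3 library SD below zero, starting fluorescence within 5 deviations, no agonist response on first addition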;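 note: peak minus trough fluorescence over baseline after final BAM8-22 challenge near maximal dose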
Target sequence (Q96LB2 whole entry, looked up): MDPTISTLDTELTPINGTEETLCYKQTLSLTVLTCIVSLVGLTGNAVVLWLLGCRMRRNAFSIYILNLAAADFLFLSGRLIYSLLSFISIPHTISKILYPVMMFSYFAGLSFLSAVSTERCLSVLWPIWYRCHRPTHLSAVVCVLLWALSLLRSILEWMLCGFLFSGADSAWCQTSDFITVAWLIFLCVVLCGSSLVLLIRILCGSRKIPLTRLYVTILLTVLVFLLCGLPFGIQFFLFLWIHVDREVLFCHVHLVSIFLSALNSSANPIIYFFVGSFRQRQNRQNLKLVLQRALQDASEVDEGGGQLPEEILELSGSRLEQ
MrgX1 agonist: agonists of human MrgX1 receptor. B-score at 10 µM. 310,000 tested, 0.44% active. AID 588627. MrgX1-HEK293 cells, Fluo-4 calcium fluorescence, agonist mode; active compounds read high;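 active = calcium response B-score plate-corrected fluorescence ratio at least 3 library SD, with starting fluorescence B-score inside 5 SD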
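Assay system: MrgX1-expressing HEK293 cells / Amount: fifteen thousand cells per well / Doses: test compound in the initial addition of three / Timing: cells plated overnight, dye loaded 0.5 h 37 °C, 0.5 h room temperature / Technique: kinetic calcium dye fluorescence, Fluo-4 NW / Control set: positive and negative controls per plate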
MrgX1 allo act: allosterically activates human MrgX1 receptor signaling; Q96LB2; MrgX1-HEK293, Fluo-4 calcium flux, FDSS; active compounds read high; B-score at 10 µM; 310,000 tested, 0.63% active; AID 588675;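 active = plate-corrected calcium response at least 3 library SD above typical, normal starting fluorescence, not activating the receptor alone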;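 note: compound read alongside a low EC10 to EC30 dose of BAM8-22 agonist; peak minus trough fluorescence over baseline measured at the second addition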
RGS4 pot: RGS4 potentiation or activation. HEK293 M3R/inducible RGS4, carbachol calcium flux Fluo4; active compounds read low. B-score at 10 µM. 310,000 tested, 0.92% active;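 active = B-score of the integrated calcium signal more than 4 SD below the library mean, with starting fluorescence not abnormally high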;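 note: negative B-score means reduced calcium response which marks RGS4 activation or potentiation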
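Detection: kinetic calcium fluorescence imaging with Fluo4-AM dye, 2 µM / Material: HEK293 cells with stable M3R and inducible RGS4 / Schedule: recording 10 s baseline at 1 Hz, 100 s post-agonist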
* hit, by the source's call; i = inactive; . = not tested or not shown.

SMILES	RGS4 block	MrgX1 antagonist	MrgX1 agonist	MrgX1 allo act	RGS4 pot
OC(CC#CCN1CCCCC1)(c1ccccc1)c1ccccc1	i	i	i	i	-7.53*
CCOC(=O)C1=C(COC(=O)/C=C/c2ccccc2Cl)NC(=O)NC1C (stereo unspecified)	i	i	i	8.47*	i
CC(=O)c1c(C(C)=O)c(C)n(-c2cccc3cccnc23)c1C	i	i	i	i	i
C/C(=N\Nc1cc(C(F)(F)F)ccc1Cl)c1ccncc1	i	i	i	i	-7.6*
CCCN1C(=O)/C(=C/c2ccc(N3CCOCC3)cc2)NC1=S	i	-6.08*	i	i	i
CC(C)(C)SC(=O)C[C@@H]1NS(=O)(=O)OC2CCCCC21 (stereo partly specified)	i	i	i	i	i
CCN1/C(=C/c2cc[n+](C)cc2)C=Cc2cc(C)ccc21	.	-6.98*	i	i	.
CS(=O)(=O)N(Cc1ccco1)CC(O)Cn1cc(C=O)c2ccccc21 (stereo unspecified)	i	-5.72*	i	i	i
O=[N+]([O-])c1ccc(N/N=C2\CC3CC=CC23)cc1 (stereo unspecified)	i	i	i	8.07*	i
O=C(CC(Sc1ccc(Br)cc1)C(=O)O)c1ccc(Br)cc1 (stereo unspecified)	6.93*	i	i	i	i
CC(=O)Nc1sc2c(c1C(c1ccccc1Cl)N1CCN(CCO)CC1)CCCC2 (stereo unspecified)	i	i	i	i	-7.51*
CCCCn1c(N)c(N(CC(C)C)C(=O)Cc2ccc3c(c2)OCCO3)c(=O)[nH]c1=O	i	i	i	i	i
CC1CCC(C(C)C)C(OC(=O)C[n+]2cc(-c3ccc(Cl)cc3)n3c2CCC3)C1 (stereo unspecified)	i	-7.05*	i	i	i
CCOc1cc(/C=C2\C(=N)N3N=CSC3=NC2=O)ccc1OS(=O)(=O)c1ccccc1	i	i	56.6*	i	i
CCN(CC)CCNC(=O)c1ccc(NC(=O)c2ccccc2-c2ccc(C(F)(F)F)cc2)cc1	i	i	i	i	-9.49*
O=C1NC(=S)N/C1=C/c1cc([N+](=O)[O-])ccc1O	i	i	i	12.4*	i
CCCCn1c(N)c(N(CCOC)C(=O)c2ccc3c(c2)C(=O)N(c2cc(C)ccc2C)C3=O)c(=O)[nH]c1=O	i	i	i	11.9*	i
O=C(Cn1cnc2cc([N+](=O)[O-])ccc2c1=O)Nc1ccc(N2CCOCC2)cc1	i	i	i	i	i
CCOC(=O)c1cc2c(ccn2C)n1CC(=O)N(Cc1ccccc1)c1ccccc1	i	i	i	i	i
C=CCSc1nsc(NC(=O)Nc2ccc(F)cc2)n1	i	i	i	i	i
C=CCN(CC(O)c1cccc([N+](=O)[O-])c1)C(C)CCc1ccccc1 (stereo unspecified)	i	i	i	15.9*	i
CCn1ccnc1CN(C)C(=O)c1cc(COc2ccccc2SC)on1	i	i	i	i	-7.59*
CC1CCCCC12NC(=O)N(CC(=O)c1ccc(Cl)s1)C2=O (stereo unspecified)	i	i	i	i	i
CC(C)Oc1ccc(Cn2c(-c3ccco3)n[nH]c2=S)cc1	i	i	i	i	-7.35*
COc1ccc(OC)c(-c2cc(C(=O)N3CCN(c4ncccn4)CC3)c3ccccc3n2)c1	i	i	i	i	-7.12*
SMILES	RGS4 block	MrgX1 antagonist	MrgX1 agonist	MrgX1 allo act	RGS4 pot
CCCCN1C(=O)C(O)(CC(=O)c2ccccn2)c2ccccc21 (stereo unspecified)	i	i	i	i	i
CCOC(=O)c1c(/N=C/c2ccc(C)cc2O)sc2c1CCC2	i	i	i	i	i
CCOc1ccc(CCNC(=O)c2ccc(CS(=O)Cc3ccc(Cl)cc3)o2)cc1OCC (stereo unspecified)	i	i	i	i	i
CS(=O)(=O)NNC(=O)Cn1nnc(-c2ccc(OCc3ccccc3Cl)cc2)n1	i	i	i	9.65*	i
O=C(Nc1cc(C(F)(F)F)cc(C(F)(F)F)c1)Nc1cnn(-c2ccc([N+](=O)[O-])cc2)c1C(F)(F)F	i	-6.96*	i	i	i
CC1CC(C)CN(CCCNC(=O)Cn2ncc3c(=O)oc4ccccc4c32)C1 (stereo unspecified)	i	i	i	i	i
COc1cc(/C=C/C(=O)O)cc(S(=O)(=O)Nc2cccc(SC)c2)c1OC	i	-6.31*	i	i	i
COc1cc(C(=O)OCC(=O)NCC2CCCCC2)ccc1OCC(C)C	i	i	i	i	i
O=C(Cn1ncc2c3ccccc3n(Cc3cccc(Cl)c3)c2c1=O)NCc1ccccn1	i	i	i	i	i
O=C(O)CC(c1ccccc1)N1C(=O)c2cccc([N+](=O)[O-])c2C1=O (stereo unspecified)	i	i	i	i	i
CCOC(=O)C1(Cc2ccccc2Cl)CCN(C(=O)CN2CCOC2=O)CC1	i	i	i	i	i
COc1ccc(C2=NN(C(=O)CCC(=O)O)C(c3ccccc3OC)C2)cc1 (stereo unspecified)	i	i	i	i	i
Cc1cc(OC(=O)c2ccccc2Cl)cc(=O)n1C	i	i	i	10*	i
CCCCC1=CC2=CC(=O)C(C)(OC(=O)CC)C(=O)C2=CN1CCc1ccccn1 (stereo unspecified)	i	i	i	i	i
Cc1cc(/C=C2/C(=O)N(C)C(=S)N2C)ccc1N1CCCC1	i	i	i	7.56*	i
CCn1cc(Cl)c(C(=O)N2N=C(c3ccc4ccccc4c3)CC2c2ccccc2O)n1 (stereo unspecified)	i	i	i	i	i
N=c1n(Cc2ccc(Cl)cc2)c2ccccc2n1CC(O)COc1ccccc1 (stereo unspecified)	i	i	i	i	i
O=C(CNC1CCCCC1)Nc1ccc(Cl)cc1	i	i	i	i	i
CC(C)C(C(=O)Nc1ccncc1)c1ccc(Cl)cc1 (stereo unspecified)	i	-4.58*	i	i	i
COCCNC(=O)CSC1=N/C(=C/c2ccc(Cl)c(Cl)c2)C(=O)N1c1ccccc1F	i	i	i	i	i
Cc1ccc(CS(=O)Cc2ccc(C(=O)NCCc3ccccc3)o2)cc1 (stereo unspecified)	i	i	i	i	i
Cc1ccc(S(=O)(=O)Cn2nnnc2C(C(C)C)N2CCSCC2)cc1 (stereo unspecified)	i	i	i	i	i
